Active and inactive are the calls of the source. No cut-off for these calls is given here.
Legend:
HCT-116 [1] = test: Inhibition of TNF-alpha-induced NF-kappaB activation in human HCT116 cells at 1 mM after 6 hrs by luciferase reporter gene assay; format: cell-based
Outline: (§1)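 HCT116 cells at 50-60% confluence were cotransfected (Fugene) with an NFκB-dependent firefly luciferase plasmid and CMV Renilla plasmid (4 ng). After 24 h, cells received TNF-α (1 ng/ml) plus compound for 6 h, then were lysed. Dual-luciferase read-out, firefly normalized to Renilla. IC50 came from varied concentrations.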

RAW264.7 [2] = conditions: Mus musculus, 5 mM
RAW264.7 [3] = conditions: Mus musculus, 2 to 4 mM
RAW264.7 [4] = test: Inhibition of NF-kappaB-mediated iNOS protein expression in LPS-stimulated mouse RAW264.7 cells at 0.5 to 2 mM by Western blot analysis; format: cell-based
Outline: (§2)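 RAW264.7 cells in DMEM with 10% FBS were pretreated with a range of drug concentrations and stimulated with LPS. iNOS was immunoblotted in whole-cell lysates (30-40 µg), α-tubulin served as loading control, in duplicate.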

[5] = (§3) Inhibition of TNF-alpha-induced NF-kappaB activation in human HCT116 cells after 6 hrs by luciferase reporter gene assay; format: cell-based; conditions: HCT-116, 6 h; outline: as §1
HCT-116 [6] = test: as §3; format: cell-based; outline: as §1
RAW264.7 [7] = test: Inhibition of NF-kappaB-mediated iNOS protein expression in LPS-stimulated mouse RAW264.7 cells at 0.1 mM by Western blot analysis; format: cell-based
Outline: (§4)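 RAW264.7 cells grown in DMEM with 10% FBS were pretreated 1 h with drug, then stimulated with LPS (1 ng/ml) for 6 h. iNOS was immunoblotted in whole-cell lysates (30-40 µg) with a polyclonal antibody, α-tubulin served as loading control, in duplicate.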

RAW264.7 [8] = test: Inhibition of NF-kappaB-mediated iNOS protein expression in LPS-stimulated mouse RAW264.7 cells at 0.25 mM by Western blot analysis; format: cell-based; outline: as §4
RAW264.7 [9] = test: Inhibition of NF-kappaB-mediated iNOS protein expression in LPS-stimulated mouse RAW264.7 cells at 1 to 4 mM by Western blot analysis; format: cell-based; outline: as §2
Rattus norvegicus [10] = test: Antiinflammatory activity against trinitrobenzenesulfonic acid-induced colitis in rat assessed as decrease in CINC2 protein expression administered rectally QD for 6 days; format: functional, organism-based
Rattus norvegicus [11] = test: Antiinflammatory activity against trinitrobenzenesulfonic acid-induced colitis in rat assessed as healing of damaged colon at 300 uM administered rectally QD for 6 days; format: functional, organism-based
Outline: (§5)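 TNBS colitis in rats: after a 24 h fast with free access to water and light ether anaesthesia, TNBS (15 mg/0.3 ml/rat in 50% aqueous ethanol) was instilled through a rectal cannula whose tip sat 8 cm proximal to the anus. From day 3, drug in PBS (500 µL; 100 or 300 µM, or sodium 5-aminosalicylate 30 mM) was given rectally once daily for 6 days, then rats were sacrificed.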

Rattus norvegicus [12] = test: Antiinflammatory activity against trinitrobenzenesulfonic acid-induced colitis in rat assessed as decrease in COX2 protein at 300 uM administered rectally QD for 6 days; format: functional, organism-based; outline: as §5
Rattus norvegicus [13] = test: Antiinflammatory activity against trinitrobenzenesulfonic acid-induced colitis in rat assessed as decrease in CINC-3 protein at 300 uM administered rectally QD for 6 days; format: functional, organism-based; outline: as §5
Rattus norvegicus [14] = test: Antiinflammatory activity against trinitrobenzenesulfonic acid-induced colitis in rat assessed as decrease in COX2 protein administered rectally QD for 6 days; format: functional, organism-based; outline: as §5
Rattus norvegicus [15] = test: Antiinflammatory activity against trinitrobenzenesulfonic acid-induced colitis in rat assessed as healing of damaged colon administered rectally QD for 6 days; format: functional, organism-based; outline: as §5
Rattus norvegicus [16] = test: Antiinflammatory activity against trinitrobenzenesulfonic acid-induced colitis in rat assessed as decrease in myeloperoxidase activity at 300 uM administered rectally QD for 6 days; format: functional; design: scale not given: the % may be the effect or the level left; outline: as §5
Rattus norvegicus [17] = test: Antiinflammatory activity against trinitrobenzenesulfonic acid-induced colitis in rat assessed as decrease in myeloperoxidase activity at 100 uM administered rectally QD for 6 days; format: functional; design: scale not given: the % may be the effect or the level left; outline: as §5
Rattus norvegicus [18] = test: Antiinflammatory activity against trinitrobenzenesulfonic acid-induced colitis in rat assessed as decrease in COX2 protein at 30 mM administered rectally QD for 6 days; format: functional, organism-based; outline: as §5
Rattus norvegicus [19] = test: Antiinflammatory activity against trinitrobenzenesulfonic acid-induced colitis in rat assessed as healing of damaged colon at 30 mM administered rectally QD for 6 days; format: functional, organism-based; outline: as §5
Rattus norvegicus [20] = test: Antiinflammatory activity against trinitrobenzenesulfonic acid-induced colitis in rat assessed as decrease in CINC2 protein expression at 30 mM administered rectally QD for 6 days; format: functional, organism-based
Rattus norvegicus [21] = test: Antiinflammatory activity against trinitrobenzenesulfonic acid-induced colitis in rat assessed as decrease in myeloperoxidase activity at 30 mM administered rectally QD for 6 days; format: functional, organism-based; outline: as §5

**Q.** For `O=C(O)c1cc([N+](=O)[O-])ccc1O`, which inhibition (HCT-116 [1]) is on record?
**A.** Its inhibition is “Active”.

**Q.** For `O=C(O)c1ccccc1O`, which inhibition (RAW264.7 [2]) is on record?
**A.** Its inhibition is “Active”.

**Q.** And the inhibition (HCT-116 [1])?
**A.** Its inhibition is “Active”.

**Q.** What about the inhibition (RAW264.7 [3]) of the same compound?
**A.** Its inhibition is “Active”.

**Q.** With `NC(=O)c1cc(Cl)ccc1O` as the compound, how does the inhibition (RAW264.7 [4]) read?
**A.** The inhibition was “Active”.

**Q.** With `O=C(NCc1ccccc1)c1cc(Cl)ccc1O` as the compound, how does the IC50 [5] read?
**A.** The IC50 was 105 µM.

**Q.** For `O=C(NCCCc1ccccc1)c1cc(Cl)ccc1O`, which inhibition (HCT-116 [6]) is on record?
**A.** Its inhibition is “Dose-dependent effect”.

**Q.** And the IC50 [5]?
**A.** Its IC50 is 17 µM.

**Q.** What about the inhibition (RAW264.7 [7]) of the same compound?
**A.** Its inhibition is “Active”.

**Q.** Which inhibition (HCT-116 [1]) does the source give for `CC(=O)Oc1ccccc1C(=O)O` here?
**A.** Its inhibition is “Active”.

**Q.** Which IC50 [5] does the source give for `CN1CCN(C(=O)c2cc(Cl)ccc2O)CC1` here?
**A.** The IC50 was over 250 µM.

**Q.** With `O=C(O)c1cc(-c2ccc(F)cc2F)ccc1O` as the compound, how does the inhibition (HCT-116 [1]) read?
**A.** The inhibition was “Active”.

**Q.** What does the source list for `O=C(NCCc1ccc(O)cc1)c1cc(Cl)ccc1O`?
**A.** inhibition (HCT-116 [6]): Dose-dependent effect; IC50 [5]: 91 µM; inhibition (RAW264.7 [8]): Active

**Q.** With `O=C(O)c1cc(Cl)ccc1O` as the compound, how does the inhibition (HCT-116 [1]) read?
**A.** Its inhibition is “Active”.

**Q.** What about the inhibition (RAW264.7 [9]) of the same compound?
**A.** The inhibition was “Active”.

**Q.** For `O=C(c1cc(Cl)ccc1O)N1CCOCC1`, which IC50 [5] is on record?
**A.** Its IC50 is over 250 µM.

**Q.** With `CN(C)C(=O)c1cc(Cl)ccc1O` as the compound, how does the IC50 [5] read?
**A.** The IC50 was over 250 µM.

**Q.** With `O=C(c1cc(Cl)ccc1O)N1CCN(c2ccccc2)CC1` as the compound, how does the IC50 [5] read?
**A.** Its IC50 is over 250 µM.

**Q.** Which inhibition (HCT-116 [1]) does the source give for `COC(=O)c1ccccc1O` here?
**A.** The inhibition was “Active”.

**Q.** For `CCCCCCNC(=O)c1cc(Cl)ccc1O`, which IC50 [5] is on record?
**A.** Its IC50 is 95 µM.

**Q.** Which Activity (Rattus norvegicus [10]) does the source give for `O=C(NCCc1ccccc1)c1cc(Cl)ccc1O` here?
**A.** The Activity was “Dose-dependent effect”.

**Q.** And the Activity (Rattus norvegicus [11])?
**A.** The Activity was “Active”.

**Q.** What about the Activity (Rattus norvegicus [12]) of the same compound?
**A.** The Activity was “Active”.

**Q.** And the Activity (Rattus norvegicus [13])?
**A.** Its Activity is “Active”.

**Q.** What about the Activity (Rattus norvegicus [14]) of the same compound?
**A.** Its Activity is “Dose-dependent effect”.

**Q.** And the inhibition (HCT-116 [6])?
**A.** The inhibition was “Dose-dependent effect”.

**Q.** And the IC50 [5]?
**A.** Its IC50 is 15 µM.

**Q.** And the Activity (Rattus norvegicus [15])?
**A.** Its Activity is “Dose-dependent effect”.

**Q.** And the Activity (Rattus norvegicus [16])?
**A.** The Activity was 35%.

**Q.** And the Activity (Rattus norvegicus [17])?
**A.** The Activity was 60%.

**Q.** And the inhibition (RAW264.7 [7])?
**A.** The inhibition was “Active”.

**Q.** For `CNC(=O)c1cc(Cl)ccc1O`, which IC50 [5] is on record?
**A.** The IC50 was over 250 µM.

**Q.** Which inhibition (HCT-116 [1]) does the source give for `NC(=O)c1ccccc1O` here?
**A.** Its inhibition is “Active”.

**Q.** What about the inhibition (RAW264.7 [9]) of the same compound?
**A.** The inhibition was “Active”.

**Q.** Which results are given for `Nc1ccc(O)c(C(=O)O)c1`?
**A.** Activity (Rattus norvegicus [18]): Active; Activity (Rattus norvegicus [19]): Active; inhibition (HCT-116 [1]): Active; Activity (Rattus norvegicus [20]): Active; Activity (Rattus norvegicus [21]): Active

**Q.** Which IC50 [5] does the source give for `O=C(c1cc(Cl)ccc1O)N1CCNCC1` here?
**A.** The IC50 was over 250 µM.

**Q.** Which IC50 [5] does the source give for `O=C(c1cc(Cl)ccc1O)N1CCCCC1` here?
**A.** The IC50 was over 250 µM.
